One assay relates to Aspergillus flavus. Briefly: Antifungal activity against Aspergillus flavus NRRL 6541 at 200 ug/disk after 48 hrs by standard disk diffusion assay. It counts as functional. Conditions: for zone of inhibition at 200 µg/disc: NRRL 6541, 48 h, read-out: IZ. In outline:
(§1)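 Compounds applied at 200 µg per disk. Read-out was the zone diameter (mm) around the disk at 48 h. Zones were scored as clear, partial clearing, or reduced sporulation of the fungus.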

The next assay has as its system Fusarium verticillioides. Briefly: Antifungal activity against Fusarium verticillioides NRRL 25457 at 200 ug/disk after 48 hrs by standard disk diffusion assay. The format is functional, organism-based. In outline: as §1
A further assay concerns Staphylococcus aureus. Briefly: […] activity against Staphylococcus aureus ATCC 29213 at 200 ug/disk after 48 hrs by standard disk diffusion assay. It counts as functional, organism-based. For orientation: Agar diffusion results depend on both activity and mobility in agar.
For a further assay, the system named is Escherichia coli. Briefly: […] activity against Escherichia coli ATCC 25922 at 200 ug/disk after 48 hrs by standard disk diffusion assay. It counts as functional, organism-based.
The test system of another assay is Candida albicans. As to the kind of experiment: Antifungal activity against Candida albicans ATCC 14053 at 200 ug/disk after 48 hrs by standard disk diffusion assay. The format is functional, organism-based.

SMILES strings stand for the structures. Active and inactive are the calls of the source. The calls are words filed in the database; no cut-off is given here.

For the compound `C/C=C/CCC(=O)c1cc(CO)c(OC)cc1O`, the zone of inhibition at 200 µg/disc with Aspergillus flavus stood at 18 mm.
Regarding `O[C@@H]1c2cocc2[C@@H](O)[C@H]2O[C@H]21`, the result with Fusarium verticillioides, in the assay with Aspergillus flavus, in the assay with Staphylococcus aureus, with Escherichia coli and in the assay with Candida albicans was inactive.
For `C/C=C/C=C/C(=O)c1cc(C=O)c(OC)cc1O`, the zone of inhibition at 200 µg/disc in the assay with Aspergillus flavus is 40 mm.
With `C/C=C/C=C/C(=O)c1cc(C)c(OC)cc1O`, the outcome in the assay on Aspergillus flavus was inactive.
Turning to `CCCC(O)[C@H]1OCC2=C1[C@@H](O)[C@H]1O[C@H]1[C@@H]2O` (stereo partly drawn), the outcome in the assay on Fusarium verticillioides, in the assay with Aspergillus flavus, with Staphylococcus aureus, with Escherichia coli and in the assay on Candida albicans was inactive.

The values above are taken from ChEMBL document CHEMBL1157229, “Phaeofurans and sorbicillin analogues from a fungicolous Phaeoacremonium species (NRRL 32148)” (2006).
